Measured values from article PMC5400702 (European journal of nuclear medicine and molecular imaging, 2017).
Values joined by “and” are separate entries in the source; they are usually repeats but may differ in a detail not shown here. Equal entries are not always repeated. Where two headings read alike, the source gives them in different places.

Columns and labels:
α7 nAChRs [1] = biological target: T1, α7 nAChRs (Macaca mulatta, UniProt Q866A2); assay type: in vivo; details: 2TCM, rhesus monkey; for K1: average across all subjects and gray matter regions
T1 sequence (Q866A2 23-502): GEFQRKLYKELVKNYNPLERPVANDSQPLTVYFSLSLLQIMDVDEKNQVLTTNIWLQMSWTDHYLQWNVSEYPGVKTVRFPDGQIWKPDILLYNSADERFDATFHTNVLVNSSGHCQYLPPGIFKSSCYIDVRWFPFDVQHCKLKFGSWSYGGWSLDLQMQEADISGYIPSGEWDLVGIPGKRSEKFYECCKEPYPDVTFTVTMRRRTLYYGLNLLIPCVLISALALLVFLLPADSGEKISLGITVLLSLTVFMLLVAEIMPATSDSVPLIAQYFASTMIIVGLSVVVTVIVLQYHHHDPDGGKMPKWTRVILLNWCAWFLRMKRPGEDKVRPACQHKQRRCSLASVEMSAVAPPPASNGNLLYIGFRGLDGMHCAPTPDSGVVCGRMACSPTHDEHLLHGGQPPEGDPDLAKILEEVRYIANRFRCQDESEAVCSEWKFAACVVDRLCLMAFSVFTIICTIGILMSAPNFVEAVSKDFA

[2] = assay type: in vivo, Macaca mulatta; details: arterial plasma, 120 min post-injection, averaged across subjects, rhesus monkey
Plasma free fraction [3] = assay type: in vitro ADME, Macaca mulatta; details: rhesus monkey plasma, ultrafiltration
Method in brief: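 Plasma from arterial samples of anesthetized rhesus monkeys during radiotracer PET scans was tested. Free fraction was measured by ultrafiltration in triplicate for each scan.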

α7 nAChRs [4] = biological target: T2, α7 nAChRs (Homo sapiens, UniProt P36544); experiment: [18F]ASEM PET imaging in human brain, kinetic modeling and test-retest; assay type: in vivo; details: for K1 / VT / VT/fp: humans n=6; for VT TRV / VT/fp TRV: humans n=4
T2 sequence (P36544 23-502): as the sequence (Q866A2 23-502) above, with S171N, K186R, M373V, A376V counted along it

[5] = Parent [18F]ASEM in human arterial plasma; assay type: in vivo; details: for parent [18F]ASEM fraction of radioactivity in plasma: human arterial plasma
Method in brief: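 Six healthy volunteers (5 M, 1 F; 26–51 y) received 317±87 MBq radiotracer as a 1-min slow bolus into a forearm vein. Manual radial-artery samples were taken over 180 min post-injection. Plasma was analysed by HPLC for parent fraction, giving the metabolite-corrected arterial input function, expressed as SUV.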

Plasma free fraction [6] = assay type: in vitro ADME, human
α7 nAChRs [7] = biological target: T2, α7 nAChRs; details: two subjects, initial [18F]ASEM human study ref 11; cited from earlier work
α7 nAChRs [8] = biological target: T1, α7 nAChRs; experiment: [18F]ASEM PET blocking scans with nicotine, varenicline and cold ASEM; details: for receptor occupancy: Lassen plot
α7 nAChRs [9] = details: full agonist ref 16, 17; cited from earlier work
[10] = 0.33 mg/kg varenicline, one value per animal (two animals)
[11] = 0.24 mg/kg nicotine, averaged across regions, one value per animal (two animals)

SMILES: O=S1(=O)c2cc(N3CCN4CCC3CC4)ccc2-c2cccc([18F])c21 [[^18F]ASEM]
- K1 (α7 nAChRs [1]): 0.59±0.14 mL/cm^3·min^−1
- k2 (α7 nAChRs [1]): 0.022 ± 0.010 min⁻¹
- parent fraction of total plasma radioactivity [2]: 16%
- free fraction (fP) in plasma (Plasma free fraction [3]): 14.9±1.1%
- K1 (α7 nAChRs [4]; 1TCM, Caudate): 0.33±0.03 mL/cm^3 per min
- VT (α7 nAChRs [4]; 1TCM, Caudate): 22.4±3.9 mL/cm^3
- K1 (α7 nAChRs [4]; 1TCM, Cerebellum): 0.36±0.08 mL/cm^3 per min
- VT (α7 nAChRs [4]; 1TCM, Cerebellum): 20.0±3.2 mL/cm^3
- K1 (α7 nAChRs [4]; 1TCM, Frontal Cortex): 0.35±0.07 mL/cm^3 per min
- VT (α7 nAChRs [4]; 1TCM, Frontal Cortex): 24.7±3.0 mL/cm^3
- K1 (α7 nAChRs [4]; 1TCM, Hippocampus): 0.26±0.04 mL/cm^3 per min
- VT (α7 nAChRs [4]; 1TCM, Hippocampus): 21.7±2.3 mL/cm^3
- K1 (α7 nAChRs [4]; 1TCM, Occipital Cortex): 0.37±0.06 mL/cm^3 per min
- VT (α7 nAChRs [4]; 1TCM, Occipital Cortex): 25.6±3.1 mL/cm^3
- K1 (α7 nAChRs [4]; 1TCM, Putamen): 0.39±0.10 mL/cm^3 per min
- VT (α7 nAChRs [4]; 1TCM, Putamen): 25.8±3.6 mL/cm^3
- VT (α7 nAChRs [4]; 1TCM, Temporal Cortex): 26.1±3.7 mL/cm^3
- K1 (α7 nAChRs [4]; 1TCM, Thalamus): 0.38±0.08 mL/cm^3 per min
- VT (α7 nAChRs [4]; 1TCM, Thalamus): 26.6±3.3 mL/cm^3
- underestimation of VT with truncated data (α7 nAChRs [4]; 60 min of data vs 180 min, humans): 7.4±5.1%
- underestimation of VT with truncated data (α7 nAChRs [4]; 90 min of data vs 180 min, humans): 5.5±3.8%
- underestimation of VT with truncated data (α7 nAChRs [4]; 120 min of data vs 180 min, humans): 4.2±2.6%
- test-retest variability of VT (α7 nAChRs [4]; MA1, 120 min of data, four human subjects, all regions): 11.7±9.8%
- VT TRV (α7 nAChRs [4]; MA1, Caudate): 12.5±8.1%
- VT/fp TRV (α7 nAChRs [4]; MA1, Caudate): 6.8±7.4%
- VT (α7 nAChRs [4]; MA1, Caudate): 21.6±2.6 mL/cm^3
- VT/fp (α7 nAChRs [4]; MA1, Caudate): 288±72 mL/cm^3
- VT TRV (α7 nAChRs [4]; MA1, Cerebellum): 13.4±7.6%
- VT/fp TRV (α7 nAChRs [4]; MA1, Cerebellum): 7.8±6.2%
- VT (α7 nAChRs [4]; MA1, Cerebellum): 19.6±2.5 mL/cm^3
- VT/fp (α7 nAChRs [4]; MA1, Cerebellum): 259±57 mL/cm^3
- VT TRV (α7 nAChRs [4]; MA1, Frontal Cortex): 11.0±11.4%
- VT/fp TRV (α7 nAChRs [4]; MA1, Frontal Cortex): 10.2±7.7%
- VT (α7 nAChRs [4]; MA1, Frontal Cortex): 24.6±2.7 mL/cm^3
- VT/fp (α7 nAChRs [4]; MA1, Frontal Cortex): 326±66 mL/cm^3
- VT TRV (α7 nAChRs [4]; MA1, Hippocampus): 10.9±8.4%
- VT/fp TRV (α7 nAChRs [4]; MA1, Hippocampus): 8.0±7.8%
- VT (α7 nAChRs [4]; MA1, Hippocampus): 21.7±2.1 mL/cm^3
- VT/fp (α7 nAChRs [4]; MA1, Hippocampus): 287±58 mL/cm^3
- VT TRV (α7 nAChRs [4]; MA1, Occipital Cortex): 10.5±10.5%
- VT/fp TRV (α7 nAChRs [4]; MA1, Occipital Cortex): 9.9±8.4%
- VT (α7 nAChRs [4]; MA1, Occipital Cortex): 25.7±2.7 mL/cm^3
- VT/fp (α7 nAChRs [4]; MA1, Occipital Cortex): 339±70 mL/cm^3
- VT TRV (α7 nAChRs [4]; MA1, Putamen): 12.0±8.1%
- VT/fp TRV (α7 nAChRs [4]; MA1, Putamen): 7.8±7.5%
- VT (α7 nAChRs [4]; MA1, Putamen): 25.4±3.0 mL/cm^3
- VT/fp (α7 nAChRs [4]; MA1, Putamen): 335±66 mL/cm^3
- VT TRV (α7 nAChRs [4]; MA1, Temporal Cortex): 11.8±10.1%
- VT/fp TRV (α7 nAChRs [4]; MA1, Temporal Cortex): 9.1±7.8%
- VT (α7 nAChRs [4]; MA1, Temporal Cortex): 25.8±3.2 mL/cm^3
- VT/fp (α7 nAChRs [4]; MA1, Temporal Cortex): 342±75 mL/cm^3
- VT TRV (α7 nAChRs [4]; MA1, Thalamus): 11.0±6.4%
- VT/fp TRV (α7 nAChRs [4]; MA1, Thalamus): 6.9±7.8%
- VT (α7 nAChRs [4]; MA1, Thalamus): 25.9±2.9 mL/cm^3
- VT/fp (α7 nAChRs [4]; MA1, Thalamus): 343±75 mL/cm^3
- test-retest variation of VT/fP (α7 nAChRs [4]; MA1, four human subjects, all regions): 9.3±7.3%
- peak SUV in brain (α7 nAChRs [4]; human brain): 3.0–4.5 SUV
- time of peak radioactivity concentration in brain (α7 nAChRs [4]; human brain, post-injection): 20 to 30 min
- pharmacological effects following administration (α7 nAChRs [4]; humans, administered mass 132±185 ng): No detectable pharmacological effects
- VT higher than previously reported values (α7 nAChRs [4]; humans, compared with ref 11): roughly 15%
- parent [18F]ASEM fraction of radioactivity in plasma ([5]; 60 min after injection): 27.5±7.9%
- parent [18F]ASEM fraction of radioactivity in plasma ([5]; 180 min post-injection): 8.8±1.6%
- time of peak of parent [18F]ASEM curve in arterial plasma ([5]; humans): 1.25 min
- SUV of parent [18F]ASEM curve in arterial plasma at end of scans ([5]; humans, 180 min post-injection): 0.47±0.08 SUV
- peak SUV of parent [18F]ASEM curve in arterial plasma ([5]; humans, at 1.25 min): 4.4±1.2 SUV
- test-retest variation of plasma free fraction (fP) (Plasma free fraction [6]; four human subjects): −5.3±18.0%
- fP (Plasma free fraction [6]; human plasma): 7.7±1.3%
- test-retest variability of VT (α7 nAChRs [7]): 10.8±5.1%
- VND (α7 nAChRs [8]; estimated from Lassen plots, one value per animal (two animals)): 25.3 mL/cm^3 and 16.0 mL/cm^3

SMILES: c1cnc2cc3c(cc2n1)[C@@H]1CNC[C@H]3C1 [varenicline]
- Ki (α7 nAChRs [9]): 322 nM
- change of [18F]ASEM VT (α7 nAChRs [8]; [10]): −2.6±6.2% and 5.2±16.9%
- change of [18F]ASEM VT/fP (α7 nAChRs [8]; [10]): −1.6±5.5% and −5.4±15.2%

SMILES: CN1CCC[C@H]1c1cccnc1 [nicotine]
- change of [18F]ASEM VT (α7 nAChRs [8]; [11]): −0.1±6.7% and 5.3±9.1%
- change of [18F]ASEM VT/fP (α7 nAChRs [8]; [11]): −7.2±6.2% and −3.0±8.4%

SMILES: O=S1(=O)c2ccc([18F])cc2-c2ccc(N3CCN4CCC3CC4)cc21 [[^18F]DBT-10]
- K1 (α7 nAChRs [1]): 0.66±0.11 mL/cm^3·min^−1
- k2 (α7 nAChRs [1]): 0.024 ± 0.010 min⁻¹
- parent fraction of total plasma radioactivity [2]: 30%
- free fraction (fP) in plasma (Plasma free fraction [3]): 18.3±3.9%

SMILES: O=S1(=O)c2cc(N3CCN4CCC3CC4)ccc2-c2cccc(F)c21 [ASEM]
- receptor occupancy (α7 nAChRs [8]; 0.67 mg/kg cold ASEM, one animal): 18.8% and 19%
- receptor occupancy (α7 nAChRs [8]; 1.24 mg/kg cold ASEM, two animals): 36.7% and 40.2% and 37–40%
